FN deposition inh: fibronectin deposition inhibition; AH1F fibroblasts, Alexa488-fibronectin deposition fluorescence, overnight; inhibition, % at 12.6 µM; actives 0.086% (n = 350,000);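 active = mean inhibition across replicates of 30% or more, regardless of how many single replicates reach that level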;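 also: positive control wells lacked labelled fibronectin entirely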
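Material: AH1F fibroblast monolayer depositing Alexa488-labelled fibronectin into matrix / Amount: 10000 AH1F cells per well / Signal: fluorescence 485/525 nm / Medium: DMEM, 2% serum / Compound: single dose, pinned / Incubation: 1 h cell adhesion before compound, then overnight fibronectin incubation / Reagent: Alexa488-FN, 24 nM final / Read-out: inhibition of fibronectin deposition signal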
Ecoli rRNA inh: inhibits bacterial ribosomal RNA function over humanized ribosomes | E. coli WT GFP vs humanized-ribosome RFP mutants, fluorescence, 24 h; stronger effect = lower value; DMSO median 0, no signal -100 | AID 720706 | actives 1.6% (n = 350,000) | GFP signal change (wild-type ribosome), % (concentration not given with the values);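 active = significant combined selectivity score with lowered wild-type GFP, culture density cut under 30%, mutant RFP and density less affected; inactive = any of these conditions unmet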
HIV Env fusion: HIV envelope-mediated fusion inhibition; AID 651610; actives 1.1% (n = 360,000); HeLa-JRFL Env/CEM21 cell fusion, luciferase; inhibition, % at 12.3 µM;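 active = mean replicate inhibition score of at least 50 and every replicate individually at or above 50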;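 also: 0% = plate neutral controls and 100% = maraviroc near 300 nM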
ERp5 block: ERp5 (human) disulfide isomerase inhibition; Q15084; ERp5 insulin aggregation, absorbance 650 nm, 90 min; inhibition, % at 9.99 µM; actives 0.05% (n = 350,000);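 active = mean replicate inhibition above about 25%, with every replicate also reaching it, limit read from the data, passing the limit was not always enough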
PDI inh: blocks human protein disulfide isomerase activity. P07237. PDI insulin aggregation turbidity, A650, 90 min. inhibition, % at 10 µM. actives 0.052% (n = 350,000);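 active = mean inhibition across replicates of 30% or more, whatever share of single replicates reach that level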
Target sequence (P07237 whole entry, looked up): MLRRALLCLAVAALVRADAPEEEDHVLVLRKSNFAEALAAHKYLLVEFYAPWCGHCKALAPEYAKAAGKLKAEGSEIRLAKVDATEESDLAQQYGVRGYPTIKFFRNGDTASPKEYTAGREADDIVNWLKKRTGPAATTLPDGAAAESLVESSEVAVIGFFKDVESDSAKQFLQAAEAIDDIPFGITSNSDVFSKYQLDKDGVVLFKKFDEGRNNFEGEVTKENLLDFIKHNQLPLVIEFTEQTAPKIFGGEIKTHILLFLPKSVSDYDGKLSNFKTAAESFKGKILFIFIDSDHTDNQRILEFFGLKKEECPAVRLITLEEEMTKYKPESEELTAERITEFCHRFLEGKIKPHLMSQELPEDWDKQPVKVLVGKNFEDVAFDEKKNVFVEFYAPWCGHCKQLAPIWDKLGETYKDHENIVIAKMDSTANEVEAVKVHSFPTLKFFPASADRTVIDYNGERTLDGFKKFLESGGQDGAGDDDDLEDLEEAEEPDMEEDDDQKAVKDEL
PvdQ acylase: blocks Pseudomonas aeruginosa PvdQ acylase activity; purified PvdQ acylase, fluorescence plate reader; inhibition, % at 10 µM; actives 0.063% (n = 340,000); AID 488965; in the data active = inhibition above about 30%, passing the limit was not always enough;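 also: 0% = vehicle neutral wells and 100% = reference inhibitor wells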
Numbers without * were called inactive; u = inconclusive; x = no result given; [ ] = dose if it differs, or a comment. Compounds with a hit are over-represented: about 2.2% of the library has one in this group of screens.

SMILES | FN deposition inh | Ecoli rRNA inh | HIV Env fusion | ERp5 block | PDI inh | PvdQ acylase
CCN(C(=O)c1cnc(NC(C)C)cc1C(F)(F)F)c1ccc(Cl)cc1Cl | -3.5 | -22.8* | 11.2 | 1.1 | 11.0 | -8.7
COc1ccc(NCC(O)COc2ccc(C(C)(C)C)cc2)cc1 (stereo unspecified) | 3.6 | -29.5 | -13.6 | 2.7 | 4.3 | -6.4
COCC#Cc1ccc2c(c1)O[C@H](CN(C)CC1CCOCC1)[C@@H](C)CN([C@H](C)CO)S2(=O)=O | x | -4.3 | -17.2[16.7 µM] | 9.6 | x | x
CCCC#Cc1cnc2c(c1)C(=O)N([C@H](C)CO)C[C@H](C)[C@@H](CN(C)C(=O)c1ccccc1)O2 | -14.9 | 0.7 | -13.3[16.7 µM] | -2.9 | x | x
C[C@H]1CN([C@@H](C)CO)C(=O)Cc2cc(NC(=O)C3CC3)ccc2O[C@@H]1CN(C)Cc1ccccc1 | x | 3.2 | -5.4[16.7 µM] | 0.5 | x | x
Cc1csc(CNc2ncnc3ccc(-c4ccc5c(c4)OCCO5)cc23)c1 | -6.1 | -24.0 | 48.6 | -1.3 | 0.0 | 5.0
COc1ccc(/C=C/c2nc(S(=O)(=O)c3ccccc3)c(NCCCN(C)C)o2)cc1OC | 5.8 | 7.0 | 74.2* | 4.7 | -2.8 | -14.7
O=C(C[C@H]1C=C[C@@H](NC(=O)C2CC2)[C@@H](CO)O1)NCc1ccccc1Cl | 0.0 | -1.3 | 15.3[16.7 µM] | -1.0 | x | x
Cn1ccc(/C=N/N=C2/NC(=O)CS2)n1 | -8.4 | -43.2* | -21.2 | 5.7 | -3.2 | 11.4
Cc1csc(-c2nc3ccccc3n2C(C(=O)NC(C)(C)C)c2ccccc2)c1 (stereo unspecified) | 6.0 | -6.5 | 56.9* | -0.2 | x | x
Clc1ccc2c(c1)c1ccccc1n2CN1CCOCC1 | x | -32.8* | x | 3.6 | 1.1 | 0.9
CCSc1ccc([C@@H]2[C@@H]3C(=O)N(CC)C(=O)[C@@H]3[C@]3(C(=O)OC)CCCCN23)cc1 | 5.5 | -23.5 | 62.7* | -0.8 | 11.1 | -6.6
CCOc1ccc(-c2cc(N)n(S(=O)(=O)c3cccc4nsnc34)n2)cc1 | -7.2 | -2.1 | 63.8* | -7.8 | 0.4 | -3.8
CCC(=O)N1CC2(C1)CN(C(=O)Cc1ccccc1)[C@@H](CO)c1c2c2ccc(OC)cc2n1C | x | -0.1 | x | -5.7 | x | x
CCN(CC)C(=O)CSc1nc2ccccc2c(=O)n1CC | x | x | x | x | -17.7 | -5.3
O=C(Nc1cccc(F)c1)N[C@H]1CC[C@H](CCNS(=O)(=O)c2cccc(Cl)c2)O[C@@H]1CO | x | 1.5 | u | -1.0 | x | x
O=C(Nc1ccc2c(c1)OCO2)N[C@H]1CC[C@@H](CCNC(=O)C2CCCCC2)O[C@@H]1CO | x | 0.6 | -15.6[16.7 µM] | -6.0 | x | x
CCCNC(=O)N(C)C[C@@H]1Oc2cc(-c3ccccc3F)ccc2S(=O)(=O)N([C@@H](C)CO)C[C@H]1C | 1.2 | -2.7 | 12.0[16.7 µM] | -2.7 | x | x
CN1CC(c2ccccc2)Oc2ccccc2C1=S (stereo unspecified) | -2.7 | -36.2* | 2.3 | 4.8 | -10.3 | -20.1
COc1ccc(CC(=O)O/N=C(\N)c2ccc(C)cc2)cc1 | 0.3 | -21.7* | -20.9 | 8.3 | -1.2 | 0.3
CCOC(=O)c1cnc2ccc(C(=O)OC)cc2c1NCCN1CCOCC1 | x | -27.0* | x | -3.9 | -1.7 | -9.7
O=S1(=O)CC(N2CCN(Cc3ccccc3F)CC2)CN1Cc1cn(Cc2ccc(F)cc2)nn1 (stereo unspecified) | 4.2 | -1.3 | -19.6 | -2.5 | x | x
CCCNC(=O)N1C[C@@H](C)[C@H](OC)CN(C)C(=O)c2cc(NC(=O)C3CCC3)ccc2OC[C@H]1C | -7.9 | 2.3 | x | x | x | x
O=C(O)C/C(=C\c1ccc(N2CCOCC2)c([N+](=O)[O-])c1)c1nc2ccccc2s1 | -8.9 | -25.1* | 7.8 | -1.8 | 5.7 | 6.8
Cc1ccc(NC(=O)c2ncn(CCCNCCCc3ccccc3)n2)cc1C | 3.4 | -50.7 | 6.8 | -2.0 | -3.5 | 6.4
COc1ccc(-c2noc(-c3cccs3)n2)cc1OC | -14.2 | 12.1 | -69.6 | 3.4 | 9.5 | -9.3
N#CCCn1nc(Cc2cccc3ccccc23)c(C#N)c1N | -1.2 | -9.7 | 20.2 | 3.6 | -1.5 | -13.4

Screening results deposited in PubChem BioAssay by Broad Institute.
